Test results: ChEMBL document CHEMBL1255388, “Antimalarial asexual stage-specific and gametocytocidal activities of HIV protease inhibitors” (Antimicrob Agents Chemother, 2010)
Active and inactive are the calls of the source. The rule behind the calls is not given here.

Experiments:
Format in all cases: functional, organism-based
[1] = system: Plasmodium falciparum; experiment: Antigametocyte activity against Plasmodium falciparum harboring GFP-tagged Pfs16 protein assessed as reduction in number of gametocytes after 40 hrs by [3H]hypoxanthine incorporation assay
[2] = system: Plasmodium falciparum; experiment: Antimicrobial activity against chloroquine-sensitive Plasmodium falciparum 3D7 after 48 hrs; settings: 3D7, 48 h
In short: (§1)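 In vitro growth inhibition of P. falciparum asexual cultures. Concentrations giving 10, 50 and 90% inhibition (± SE) were obtained by nonlinear regression curve fitting. Each assay was run in triplicate on at least two separate occasions.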

[3] = system: Plasmodium falciparum; experiment: Antimicrobial activity against chloroquine-sensitive Plasmodium falciparum D10 after 48 hrs; settings: D10, 48 h; in short: as §1
[4] = system: Plasmodium falciparum; experiment: Antimicrobial activity against Plasmodium falciparum harboring […]-tagged Pfs16 protein after 48 hrs; in short: as §1
[5] = system: Plasmodium falciparum; experiment: Antigametocyte activity against Plasmodium falciparum D10 trophozoites assessed as inhibition of parasite growth at 50 nM after 1 to 8 hrs
In short: (§2)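 Synchronized D10 cultures exposed to drug at 0 h (ring), 24 h (trophozoite) or 36 h (schizont) postsynchronization. After exposure, parasites washed, resuspended in drug-free medium and labelled with 0.5 μCi/well [3H]hypoxanthine for 40 h. Uptake compared with vehicle controls. Triplicate wells, repeated on at least two separate occasions.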

[6] = system: Plasmodium falciparum; experiment: Antigametocyte activity against Plasmodium falciparum D10 schizonts assessed as inhibition of parasite growth at 50 nM after 1 to 8 hrs; in short: as §2
[7] = system: Plasmodium falciparum; experiment: Antigametocyte activity against ring stage Plasmodium falciparum D10 assessed as inhibition of parasite growth at 50 nM after 1 to 8 hrs; in short: as §2
[8] = system: Plasmodium falciparum; experiment: Antigametocyte activity against drug-resistant ring stage Plasmodium falciparum Dd2 […] assessed as inhibition of parasite growth at 50 nM after 1 to 8 hrs
In short: (§3)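 Synchronized P. falciparum cultures were drug-exposed at 0 (ring), 24 (trophozoite) or 36 h (schizont) post-synchronization. They were then washed, resuspended in drug-free medium and seeded with 0.5 μCi/well [3H]hypoxanthine for 40 h. Incorporation was compared with vehicle controls. Triplicate, on at least two separate occasions.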

[9] = system: Plasmodium falciparum; experiment: Antigametocyte activity against drug-resistant Plasmodium falciparum Dd2 trophozoites assessed as inhibition of parasite growth at 50 nM after 1 to 8 hrs; in short: as §3
[10] = system: Plasmodium falciparum; experiment: Antigametocyte activity against drug-resistant Plasmodium falciparum Dd2 schizonts assessed as inhibition of parasite growth at 50 nM after 1 to 8 hrs; in short: as §3
[11] = system: Plasmodium falciparum; experiment: Antigametocyte activity against drug-resistant Plasmodium falciparum Dd2 trophozoites assessed as inhibition of parasite growth at 40 uM after 1 to 8 hrs; in short: as §3
[12] = system: Plasmodium falciparum; experiment: Antigametocyte activity against drug-resistant Plasmodium falciparum Dd2 schizonts assessed as inhibition of parasite growth at 40 uM after 1 to 8 hrs; in short: as §3
[13] = system: Plasmodium falciparum; experiment: Antigametocyte activity against drug-resistant ring stage Plasmodium falciparum Dd2 assessed as inhibition of parasite growth at 40 uM after 1 to 8 hrs; in short: as §3
[14] = system: Plasmodium falciparum; experiment: Antigametocyte activity against ring stage Plasmodium falciparum D10 assessed as inhibition of parasite growth at 150 uM after 1 to 8 hrs; in short: as §2
[15] = system: Plasmodium falciparum; experiment: Antigametocyte activity against Plasmodium falciparum D10 trophozoites assessed as inhibition of parasite growth at 40 uM after 1 to 8 hrs; in short: as §2
[16] = system: Plasmodium falciparum; experiment: Antigametocyte activity against Plasmodium falciparum D10 schizonts assessed as inhibition of parasite growth at 40 uM after 1 to 8 hrs; in short: as §2
[17] = system: Plasmodium falciparum; experiment: Antigametocyte activity against ring stage Plasmodium falciparum D10 assessed as inhibition of parasite growth at 40 uM after 1 to 8 hrs; in short: as §2
[18] = system: Plasmodium falciparum; experiment: Antigametocyte activity against drug-resistant Plasmodium falciparum Dd2 trophozoites assessed as inhibition of parasite growth at 150 uM after 1 to 8 hrs; in short: as §3
[19] = system: Plasmodium falciparum; experiment: Antigametocyte activity against drug-resistant Plasmodium falciparum Dd2 schizonts assessed as inhibition of parasite growth at 150 uM after 1 to 8 hrs; in short: as §3
[20] = system: Plasmodium falciparum; experiment: Antigametocyte activity against drug-resistant ring stage Plasmodium falciparum Dd2 assessed as inhibition of parasite growth at 150 uM after 1 to 8 hrs; in short: as §3
[21] = system: Plasmodium falciparum; experiment: Antigametocyte activity against Plasmodium falciparum harboring GFP-tagged Pfs16 protein assessed as inhibition of [3H]hypoxanthine incorporation after 40 hrs
[22] = system: Plasmodium falciparum; experiment: Antigametocyte activity against Plasmodium falciparum D10 trophozoites assessed as inhibition of parasite growth at 150 uM after 1 to 8 hrs; in short: as §2
[23] = system: Plasmodium falciparum; experiment: Antimicrobial activity against chloroquine-resistant Plasmodium falciparum Dd2 after 48 hrs; settings: Dd2, 48 h; in short: as §1
[24] = system: Plasmodium falciparum; experiment: Antigametocyte activity against Plasmodium falciparum D10 schizonts assessed as inhibition of parasite growth at 150 uM after 1 to 8 hrs; in short: as §2
[25] = system: Plasmodium falciparum; experiment: Antigametocyte activity against ring stage Plasmodium falciparum D10 assessed as inhibition of parasite growth at 20 uM after 1 to 8 hrs; in short: as §2
[26] = system: Plasmodium falciparum; experiment: Antigametocyte activity against drug-resistant Plasmodium falciparum Dd2 trophozoites assessed as inhibition of parasite growth at 20 uM after 1 to 8 hrs; in short: as §3
[27] = system: Plasmodium falciparum; experiment: Antigametocyte activity against drug-resistant Plasmodium falciparum Dd2 schizonts assessed as inhibition of parasite growth at 20 uM after 1 to 8 hrs; in short: as §3
[28] = system: Plasmodium falciparum; experiment: Antigametocyte activity against drug-resistant ring stage Plasmodium falciparum Dd2 assessed as inhibition of parasite growth at 20 uM after 1 to 8 hrs; in short: as §3
[29] = system: Plasmodium falciparum; experiment: Antigametocyte activity against Plasmodium falciparum D10 trophozoites assessed as inhibition of parasite growth at 20 uM after 1 to 8 hrs; in short: as §2
[30] = system: Plasmodium falciparum; experiment: Antigametocyte activity against Plasmodium falciparum D10 schizonts assessed as inhibition of parasite growth at 20 uM after 1 to 8 hrs; in short: as §2

SMILES: CC(C)c1nc(CN(C)C(=O)N[C@H](C(=O)N[C@@H](Cc2ccccc2)C[C@H](O)[C@H](Cc2ccccc2)NC(=O)OCc2cncs2)C(C)C)cs1 [RITONAVIR]
- inhibition [1]: Dose-dependent effect
- EC50 [2]: 3000 nM
- EC50 [3]: 3000 nM
- EC50 [4]: 5000 nM

SMILES: CCN(CC)CCCC(C)Nc1ccnc2cc(Cl)ccc12 (configuration not stated) [CHLOROQUINE]
- inhibition [5]: Active
- inhibition [6]: Active
- inhibition [7]: inactive
- inhibition [8]: inactive
- inhibition [9]: Active
- inhibition [10]: Active
- EC50 [2]: 25 nM
- EC50 [3]: 23 nM
- EC50 [4]: 23 nM

SMILES: CC(C)(C)NC(=O)[C@@H]1C[C@@H]2CCCC[C@@H]2CN1C[C@@H](O)[C@H](Cc1ccccc1)NC(=O)[C@H](CC(N)=O)NC(=O)c1ccc2ccccc2n1
- inhibition [11]: Active
- inhibition [12]: Active
- inhibition [13]: inactive
- inhibition [1]: Dose-dependent effect
- EC50 [2]: 3000 nM
- EC50 [3]: 3000 nM
- EC50 [4]: 5000 nM
- inhibition [14]: Active
- inhibition [15]: Active
- inhibition [16]: inactive
- inhibition [17]: inactive

SMILES: CCC[C@@]1(CCc2ccccc2)CC(O)=C([C@H](CC)c2cccc(NS(=O)(=O)c3ccc(C(F)(F)F)cn3)c2)C(=O)O1
- inhibition [18]: Active
- inhibition [19]: Active
- inhibition [20]: inactive
- inhibition [21]: Active
- inhibition [1]: Dose-dependent effect
- inhibition [22]: Active
- EC50 [23]: 21000 nM
- EC50 [2]: 20000 nM
- EC50 [3]: 12000 nM
- EC50 [4]: 18000 nM
- inhibition [24]: Active
- inhibition [14]: inactive

SMILES: CC(C)CN(C[C@@H](O)[C@H](Cc1ccccc1)NC(=O)O[C@H]1CO[C@H]2OCC[C@H]21)S(=O)(=O)c1ccc(N)cc1
- EC50 [23]: 70000 nM

SMILES: Cc1cccc(C)c1OCC(=O)N[C@@H](Cc1ccccc1)[C@@H](O)C[C@H](Cc1ccccc1)NC(=O)[C@H](C(C)C)N1CCCNC1=O [LOPINAVIR]
- inhibition [25]: inactive
- inhibition [26]: Active
- inhibition [27]: Active
- inhibition [28]: inactive
- inhibition [1]: Dose-dependent effect
- EC50 [2]: 2000 nM
- EC50 [3]: 2000 nM
- EC50 [4]: 3000 nM
- inhibition [29]: Active
- inhibition [30]: Active
